According to ChEMBL document CHEMBL1817575, “Extended targeting potential and improved synthesis of Microcin C analogs as antibacterials” (Bioorg Med Chem, 2011):
Activity calls are given as the source filed them. No cut-off for these calls is given here. Residues, ends and D or L forms follow the SMILES beside them. *: point of attachment. X7 = CC[C@H](C)[C@H](N*)C(=O)NS(=O)(=O)OC[C@H]1O[C@@H](n2cnc3c(N)ncnc32)[C@H](O)[C@@H]1O; NHTrityl = c1ccc(C(N*)(c2ccccc2)c2ccccc2)cc1; Pbf = Cc1c(C)c(S(=O)(=O)*)c(C)c2c1OC(C)(C)C2; tBu = CC(C)(C)*; For = O=C*

Columns and labels:
Escherichia coli [1] = experiment: Antibacterial activity against Escherichia coli Ara-Yej (BW39758) at <= 0.63 uM after 8 hrs; type: functional, organism-based
Procedure, shortened: (§1)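 Overnight LB cultures were regrown in fresh LB, with or without 5 mM L-arabinose, to OD600 0.1. Compounds were serially titrated in 96-well plates in LB with or without 5 mM L-arabinose, and cells were added. Plates were incubated at 37 °C, and growth inhibition was read as OD600 after 8 h.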

Escherichia coli [2] = experiment: Antibacterial activity against yej or pepA,B,N-genes disrupted Escherichia coli after 8 hrs; type: functional, organism-based; procedure, shortened: as §1

CC[C@H](C)[C@H](NC(=O)[C@H](C)NC(=O)[C@H](CC(=O)NC(c1ccccc1)(c1ccccc1)c1ccccc1)NC(=O)CNC(=O)[C@@H](NC(=O)[C@H](CCCNC(=N)NS(=O)(=O)c1c(C)c(C)c2c(c1C)CC(C)(C)O2)NC(=O)[C@H](CCSC)NC=O)[C@@H](C)OC(C)(C)C)C(=O)NS(=O)(=O)OC[C@H]1O[C@@H](n2cnc3c(N)ncnc32)[C@H](O)[C@@H]1O (For-MR(Pbf)T(tBu)GD(NHTrityl)A-X7)
Activity (Escherichia coli [1]): Active | Activity (Escherichia coli [2]): inactive
